Compounds with a hit are over-represented: about 4% of the library has one in this group of screens.
OX1R antag-1 = blocks the human orexin 1 receptor. CHO/OX1R cells, Fluo-8 calcium fluorescence, orexin A. hit rate 0.43% among 330,000. inhibition, % at 5 µM;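 active = inhibition above its plate's threshold, mean inhibition of all tested compounds on the plate plus 3 SD, cut at about 37% in these data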;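 also: 0% = orexin A challenge wells and 100% = SB-334867-A antagonist wells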
Target sequence (O43613 whole entry, looked up): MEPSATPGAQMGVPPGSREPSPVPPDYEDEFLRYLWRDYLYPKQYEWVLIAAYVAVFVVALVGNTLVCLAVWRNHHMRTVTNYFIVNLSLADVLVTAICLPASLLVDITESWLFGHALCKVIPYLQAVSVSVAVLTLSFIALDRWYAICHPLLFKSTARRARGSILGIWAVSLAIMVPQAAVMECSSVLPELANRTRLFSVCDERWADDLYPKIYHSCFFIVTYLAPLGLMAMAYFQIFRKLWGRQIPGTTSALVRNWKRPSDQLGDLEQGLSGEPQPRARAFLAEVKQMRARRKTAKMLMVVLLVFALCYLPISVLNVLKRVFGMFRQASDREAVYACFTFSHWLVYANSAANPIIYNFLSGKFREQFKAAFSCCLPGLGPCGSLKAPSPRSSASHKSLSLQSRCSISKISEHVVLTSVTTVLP
CHO parental Ca = counter-screen for OX1R antagonists: effect in parental CHO cells; parental CHO-K1, ATP-induced calcium, Fluo-8 fluorescence; inhibition, % at 5.6 µM; hit rate 0.63% among 330,000; AID 463079;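 active = inhibition above that plate's mean sample inhibition plus 3 SD, cut at about 26% in these data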;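 also: 0% = ATP-challenged DMSO wells and 100% = DMSO wells without ATP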
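Test system: untransfected parental CHO cell line; also added: ATP stimulus; dosing: 5.6 µM, single dose; signal: calcium-sensitive Fluo-8 fluorescence; measure: percent inhibition of ATP-evoked calcium rise, normalized to controls; benchmarks: low control ATP plus DMSO, high control DMSO only; replication: one well per compound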
TAAR1 antag = antagonists of human TAAR1; hit rate 1.5% among 360,000; CHO RD-HGA16 TAAR1, Fluo-8 calcium fluorescence, antagonist; Q96RJ0; inhibition, % at 3 µM;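 active = inhibition above a per-plate cutoff, the mean inhibition of test compounds on that plate plus 3 SD, cut at about 49% in these data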;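 also: 0% = DMSO plus EC80 beta-PEA response and 100% = DMSO alone without agonist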
Target sequence (Q96RJ0 whole entry, looked up): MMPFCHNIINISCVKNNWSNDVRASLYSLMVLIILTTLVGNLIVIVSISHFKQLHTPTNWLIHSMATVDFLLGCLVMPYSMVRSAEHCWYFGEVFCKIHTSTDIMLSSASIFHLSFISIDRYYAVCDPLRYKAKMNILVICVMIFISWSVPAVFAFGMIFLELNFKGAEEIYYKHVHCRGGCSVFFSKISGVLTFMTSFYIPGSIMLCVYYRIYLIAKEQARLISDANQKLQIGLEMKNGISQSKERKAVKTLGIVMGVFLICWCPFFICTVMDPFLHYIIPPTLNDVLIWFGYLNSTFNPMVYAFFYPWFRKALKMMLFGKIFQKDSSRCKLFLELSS
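test system = CHO RD-HGA16 cells bearing hTAAR1 | replication = singlicate | controls = DMSO-only wells and EC80 β-PEA-stimulated wells | reagent = EC80 β-phenethylamine stimulus | read-out basis = percent inhibition of PEA-evoked calcium signal, max/basal emission ratio | schedule = seeding 17-24 h prior, 75-min 37 °C, 30-min RT dye loading | signal = kinetic Fluo-8 calcium fluorescence measurement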
TAAR1 agonist = human TAAR1 agonism; CHO RD-HGA16 TAAR1, Fluo-8 calcium fluorescence; vehicle wells 0%, saturating PEA agonist 100%; activation, % at 3 µM; hit rate 0.99% among 360,000; AID 624467;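 active = activation above the mean activation of all test compounds in the run plus 3 SD, cut at about 38% in these data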
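Repeats: no replicates (n 1) | Material: CHO-derived RD-HGA16 cells with stable Gα16 and human TAAR1 | Technique: Kinetic Fluo-8 calcium fluorescence | Schedule: 17-24 h seeding, 75 min 37 °C dye, 30 min RT | Evaluation: % activation from peak over basal fluorescence ratio, DMSO-to-PEA scaled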
OX1R antag-2 = blocks the human orexin 1 receptor; inhibition, % at 6.6 µM; OX1R-expressing cells, FRET antagonist read-out; hit rate 1.8% among 330,000; in the data active = inhibition mostly above about 38%, no sharp cut-off; inactive = mostly below about 40%;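 also: 0% = agonist challenge alone and 100% = reference antagonist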
TAAR1 ag confirm = confirmation of human TAAR1 agonists; hit rate 82% among 2,400; AID 651783; CHO RD-HGA16 TAAR1, Fluo-8 calcium fluorescence; scaled: DMSO 0%, maximal phenethylamine 100%; shares compounds with TAAR1 agonist; activation, % at 3 µM;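 active = activation above a cutoff set at the run's mean compound activation plus 3 SD, cut at about 39% in these data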
Ga16 nonsel ag = counter-screen for TAAR1 agonists: nonselective agonists in parental cells; CHO-Ga16 parental, Fluo-8 calcium fluorescence; normalized to maximal ATP response, DMSO zero; hit rate 50% among 2,400; shares compounds with TAAR1 agonist; activation, % at 3 µM; AID 651787;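 active = activation above the run cutoff, the mean activation over all tested wells plus 3 SD, cut at about 12% in these data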;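 also: 0% = DMSO wells and 100% = maximal ATP response on the peak over basal ratio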
TAAR1 desens = counter-screen for human TAAR1 agonists: agonists that desensitize TAAR1; shares compounds with TAAR1 agonist; CHO RD-HGA16 hTAAR1, Fluo-8 calcium, beta-PEA response inhibition; inhibition, % at 3 µM; hit rate 46% among 2,400; AID 651951;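 active = inhibition above the run cutoff, the mean inhibition of all test compounds plus 3 SD, cut at about 49% in these data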;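 also: beta-PEA stimulus applied at its EC80; loss of beta-PEA calcium signal after compound pretreatment read as receptor desensitization; 0% = DMSO with beta-PEA at EC80 and 100% = DMSO alone without agonist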
Ga16 antag count = nonselective Ga16 antagonist in TAAR1 agonist counter-screen | inhibition, % at 3 µM | hit rate 39% among 2,400 | CHO-Ga16 ATP-induced calcium, Fluo-8 fluorescence | AID 651952 | shares compounds with TAAR1 agonist;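 active = inhibition above the plate's mean compound inhibition plus 3 SD, computed per plate, cut at about 22% in these data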;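 also: 0% = EC80 ATP with DMSO and 100% = DMSO wells without ATP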
Active calls of the source: *; · = no result given.

SMILES | OX1R antag-1 | CHO parental Ca | TAAR1 antag | TAAR1 agonist | OX1R antag-2 | TAAR1 ag confirm | Ga16 nonsel ag | TAAR1 desens | Ga16 antag count
Cc1cccc(-c2cc3nc(C)cc(N4CC(C)CC(C)C4)n3n2)c1 (stereo not given) | -28 | -32 | -15 | 70* | -12 | 82* | 7 | 30 | -2
C[C@H](NC(=O)c1[nH]cnc1C(=O)N[C@H](C)c1ccccc1)c1ccccc1 | -12 | -23 | 25 | 47* | 1 | 41* | 10 | 16 | 6
C=CCc1cccc(/C=N/NC(=O)C(C)Nc2ccc(C)cc2)c1O (stereo not given) | -11 | -15 | 14 | 4 | 7 | · | · | · | ·
COc1ccc(CNC(=O)CN2C(=O)COc3ccc(S(=O)(=O)N4CCCCC4)cc32)cc1 | -17 | -20 | -18 | 4 | 10 | · | · | · | ·
CCOC(=O)C(=CNc1ccc(-c2ccco2)c(Cl)c1)C(=O)OCC | -15 | -22 | -78 | -2 | -4 | · | · | · | ·
CCOc1ccc(NS(=O)(=O)c2ccc(C(=O)NCC(c3ccco3)N3CCCC3)cc2)cc1 (stereo not given) | 10 | -9 | 28 | 65* | 2 | 83* | 39* | 44 | 29*
CCN1C(=O)[C@H]2[C@@H](c3ccc(C(F)(F)F)cc3)N[C@]3(CCCN(Cc4ccc(OC)cc4)C3=O)[C@H]2C1=O | · | · | -7 | 2 | · | · | · | · | ·
Cn1c(=O)c(NCCc2ccccc2)c2c3c(cccc31)C(=O)c1ccccc1-2 | 108* | 100* | 104* | 407* | 76 | 346* | 305* | 103* | 95*
CCOC(=O)N1CCN(C(=O)C[C@H]2C[C@@]3(C(=O)OC)C(=C[C@H](C(C)(C)C)O[C@@H]3C)N(Cc3ccccc3)C2=O)CC1 | · | · | -3 | -1 | · | · | · | · | ·
CC(=O)NCCNc1nc(NCc2ccccc2)nc2ccsc12 | · | · | 92* | 91* | · | 109* | 23* | 101* | 53*
NC(=Nc1ccccc1)Nc1ccccc1 | 35 | 42* | 79* | 87* | 5 | 118* | 83* | 94* | 67*
O=C(CCN1C(=O)/C(=C/c2ccccc2)SC1=S)NC1CCS(=O)(=O)C1 (stereo not given) | -24 | -9 | -2 | 5 | 24 | · | · | · | ·
COc1ccc2c(c1)NC(c1cc(Cl)cc(Cl)c1O)c1cccn1-2 (stereo not given) | · | · | 6 | 2 | · | · | · | · | ·
COc1ccc(C(=O)NNC(=S)NC(=O)c2ccc(Cl)cc2)cc1 | 33 | 28 | 106* | 176* | -1 | 141* | 117* | 102* | 86*
CC1CC(C)CN(C(=O)c2cccc(S(=O)(=O)NCc3ccccc3)c2)C1 (stereo not given) | -11 | -20 | 4 | 58* | 14 | 50* | 2 | 14 | 15
CN(c1ccccc1)S(=O)(=O)c1cccc(C(=O)OCC(=O)NCc2ccccc2)c1 | -4 | -17 | 25 | 5 | 24 | · | · | · | ·
O=C(Nc1nc2c(Cl)ccc(Cl)c2s1)c1ccco1 | -1 | 8 | 70* | 114* | 3 | 107* | 89* | 92* | 62*
O=C(C[C@H]1C(=O)N(CCc2ccccc2)C[C@@H]1c1ccccc1)Nc1ccccc1 | · | · | 48 | 73* | · | 77* | 0 | 48 | 14
CCCC(=NC(C)CC)C1=C(O)CC(c2ccccc2)CC1=O (stereo not given) | -16 | -25 | -1 | 58* | -1 | 86* | 56* | 2 | 6
CN(C)N1C(=O)/C(=C/c2ccco2)SC1=Nc1ccccc1 | -19 | -13 | -12 | 3 | 16 | · | · | · | ·
COc1ccc(CN(Cc2ccc(C(=O)O)cc2)C(=S)Nc2ccc(C)cc2)cc1OC | 5 | 6 | 3 | -2 | 12 | · | · | · | ·
CS(=O)(=O)c1ccc(-c2cccc(NC(=O)COc3ccc(Cl)cc3)c2)nn1 | 0 | -11 | 20 | 11 | 12 | · | · | · | ·
O=C(Nc1ccc(Cl)cc1)c1ccc(CN2CCc3ccccc3C2)cc1 | -29 | -9 | -4 | 18 | 3 | · | · | · | ·
CCCCNC(=S)Nc1ccc(OC)nc1 | -9 | -4 | -44 | 2 | 45 | · | · | · | ·
N#C/C(=C/C=C/c1ccccc1)C(=O)Nc1ccccc1 | -5 | -4 | 34 | 74* | 6 | 23 | 25* | 11 | 26*
SMILES | OX1R antag-1 | CHO parental Ca | TAAR1 antag | TAAR1 agonist | OX1R antag-2 | TAAR1 ag confirm | Ga16 nonsel ag | TAAR1 desens | Ga16 antag count
Cc1ccc(NC2=NCC(=O)N2CCc2ccccc2)cc1C | -15 | -9 | -3 | 47* | 12 | 59* | 7 | 26 | 10
Cc1cc(O)cc(C)c1Cl | -10 | -7 | -12 | 2 | 12 | · | · | · | ·
Nc1[nH]c(C(=O)c2ccccc2)c(-c2cc(F)ccc2Br)c1C(=O)NCCc1c[nH]c2ccccc12 | · | · | 1 | 2 | · | · | · | · | ·
O=C(Nc1ncc(S(=O)(=O)c2ccc([N+](=O)[O-])cc2)s1)c1cccc2ccccc12 | 35 | 32 | 94* | 128* | -4 | 129* | 88* | 105* | 79*
CCOC(=O)C1CCCN(C(=S)Nc2ccc(C)cc2C)C1 (stereo not given) | 7 | -4 | 60* | 69* | 10 | 34 | -1 | 31 | 9
CCC(C(=O)Oc1c(C(C)C)cccc1C(C)C)c1ccccc1 (stereo not given) | -13 | -7 | -13 | 12 | 1 | · | · | · | ·
C=CC(COCc1ccccc1)N(C(=O)OC(C)(C)C)S(=O)(=O)c1ccccc1Br (stereo not given) | -7 | -10 | 18 | 2 | 38 | · | · | · | ·
COc1ccc(NC(=O)/C(C#N)=C\c2ccc(N3CCOCC3)o2)cc1 | 54* | 47* | 76* | 135* | 59* | 49* | 60* | 65* | 62*
CNC(=O)c1ccc(CN(C)C(=O)c2cccc(S(=O)(=O)N3CCc4ccccc4C3)c2)cc1 | · | · | -28 | 4 | · | · | · | · | ·
Cc1cc(S(=O)(=O)Nc2cccc(Cl)c2)c(C)s1 | -22 | -4 | 12 | 40* | 18 | 60* | 10 | 17 | 12
COC(=O)C1=C(C)N(Cc2cccc(C(F)(F)F)c2)C(=NCC2CC2)NC1c1ccccc1 (stereo not given) | · | · | 97* | 121* | · | 115* | 79* | 100* | 74*

Assay outcomes (PubChem)
